Type: in vivo, Wistar rats
Settings: intragastric crude VB extract 200 mg/kg; concentrations lower than LLOQ
In short: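 Male Wistar rats (200 ± 20 g) were acclimated 7 days with food and water ad libitum. Crude extract, predissolved in 0.5% DMSO and dispersed in 5 mg/mL sodium carboxymethylcellulose, was given intragastrically at 200 mg/kg. Heparinized blood was taken on ice at 0–24 h (12 points) and spun; plasma was held at −20 °C. Plasma (100 μL) plus IS was extracted with ethyl acetate, then 14 bufadienolides quantified by UHPLC-MS/MS against LLOQ.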
With `CC(=O)O[C@H]1C[C@]2(O)[C@@H]3CC[C@@H]4C[C@@H](O)CC[C@]4(C)[C@H]3CC[C@]2(C)[C@H]1c1ccc(=O)oc1` [CS15, bufotalin] the “Detection in rat plasma samples over the sampling period (LC-MS/MS quantitation)” value was “not detected”. For `CC(=O)O[C@H]1[C@H]2O[C@]23[C@@H]2CC[C@@H]4C[C@@H](O)CC[C@]4(C=O)[C@H]2CC[C@]3(C)[C@H]1c1ccc(=O)oc1` [CS17, 19-oxocinobufagin], the “Detection in rat plasma samples over the sampling period (LC-MS/MS quantitation)” value was “not detected”. With `CC(=O)O[C@H]1[C@H]2O[C@]23[C@@H]2CC[C@]4(O)C[C@@H](O)CC[C@]4(C)[C@H]2CC[C@]3(C)[C@H]1c1ccc(=O)oc1` [CS19, cinobufotalin] the “Detection in rat plasma samples over the sampling period (LC-MS/MS quantitation)” value was “not detected”. For `C[C@]12CC[C@H]3[C@@H](CC[C@@H]4C[C@@H](O)CC[C@@]43C=O)[C@]13O[C@@H]3CC2c1ccc(=O)oc1` (stereo partly drawn) [CS16, resibufagin], the “Detection in rat plasma samples over the sampling period (LC-MS/MS quantitation)” value was “not detected”.

Same assay, conditions: male, Wistar, rat, plasma, po, 200 mg/kg
`C[C@]12CC[C@H](O)C[C@H]1CC[C@@H]1[C@@H]2CC[C@]2(C)[C@@H](c3ccc(=O)oc3)CC[C@]12O` [CS21, bufalin] gave an AUC(0-t) of 17 ± 1.76 ng·h/mL, a Cmax of 7.08 ± 1.85 ng/mL and an MRT last of 1.48 ± 0.115 h. For the same molecule, the Tmax was 0.396 ± 0.292 h and the half-life was 1.77 ± 0.821 h. `CC(=O)O[C@H]1[C@H]2O[C@]23[C@@H]2CC[C@@H]4C[C@@H](O)CC[C@]4(C)[C@H]2CC[C@]3(C)[C@H]1c1ccc(=O)oc1` [CS23, cinobufagin] showed an AUC(0-t) of 5.2 ± 2.83 ng·h/mL, a Cmax of 7.29 ± 10.4 ng/mL and an MRT last of 0.913 ± 0.23 h. For the same molecule, the Tmax was 0.833 ± 0.825 h and the half-life was 1.32 ± 0.526 h. `C[C@]12CC[C@H](O)C[C@@]1(O)CC[C@@H]1[C@@H]2CC[C@]2(C)[C@@H](c3ccc(=O)oc3)CC[C@]12O` [CS14, telocinobufagin] gave an AUC(0-t) of 7.22 ± 0.428 ng·h/mL, a Cmax of 4.84 ± 1.09 ng/mL and an MRT last of 0.932 ± 0.129 h. The Tmax was 0.521 ± 0.315 h and the half-life was 1.88 ± 1.19 h. For `C[C@]12CC[C@H](O)C[C@H]1CC[C@@H]1[C@@H]2CC[C@]2(C)[C@@H](c3ccc(=O)oc3)C[C@H]3O[C@]132` [CS22, resibufogenin], the AUC(0-t) was 4.53 ± 0.701 ng·h/mL, the Cmax was 3.79 ± 3.78 ng/mL and the MRT last was 0.836 ± 0.141 h. It also gave a Tmax of 0.333 ± 0.204 h and a half-life of 1.2 ± 0.477 h. Molecule `C[C@]12CC[C@H](O)C[C@H]1CC[C@@H]1[C@@H]2[C@H](O)C[C@]2(C)[C@@H](c3ccc(=O)oc3)CC[C@]12O` [CS36, gamabufotalin] has an AUC(0-t) of 223 ± 11.3 ng·h/mL, a Cmax of 84.4 ± 4 ng/mL and an MRT last of 2.5 ± 0.603 h. It also gave a Tmax of 0.812 ± 0.125 h and a half-life of 2.82 ± 1.27 h. `C[C@]12CC[C@H](O)C[C@H]1CC[C@@H]1[C@@H]2CC[C@]2(C)[C@@H](c3ccc(=O)oc3)[C@@H](O)[C@H]3O[C@]132` [CS30, desacetylcinobufagin] gave an AUC(0-t) of 104 ± 6.06 ng·h/mL, a Cmax of 24.1 ± 2.27 ng/mL and an MRT last of 4.67 ± 1.01 h. For the same molecule, the Tmax was 0.875 ± 0.25 h and the half-life was 10.8 ± 5.24 h.

Same assay, conditions: rat plasma, intragastric crude VB extract 200 mg/kg, n=4
In the case of `CC(=O)O[C@H]1[C@H]2O[C@]23[C@@H]2CC[C@]4(O)C[C@@H](O)CC[C@]4(C=O)[C@H]2CC[C@]3(C)[C@H]1c1ccc(=O)oc1` [CS11, 19-oxocinobufotalin], the “AUC(0-t)” value is reported as 3.669 ± 0.511 ng·h/mL, the Cmax is reported as 2.752 ± 0.814 ng/mL and the “MRT(0-t)” value is reported as 0.942 ± 0.05 h. It also gave a Tmax of 0.562 ± 0.239 h and a t1/2 of 2.614 ± 2.802 h. For `C[C@]12CC[C@H](O)C[C@H]1CC[C@@H]1[C@@H]2C(=O)[C@H](O)[C@]2(C)[C@@H](c3ccc(=O)oc3)CC[C@]12O` [CS01, pseudobufarenogin], the “AUC(0-t)” value was 276.956 ± 60.642 ng·h/mL, the Cmax was 67.225 ± 14.218 ng/mL and the “MRT(0-t)” value was 4.614 ± 0.481 h. The Tmax was 0.75 ± 0 h and the t1/2 was 3.944 ± 1.276 h. With `C[C@]12CC[C@H](O)C[C@H]1CC[C@@H]1[C@@H]2[C@H](O)C(=O)[C@]2(C)[C@@H](c3ccc(=O)oc3)CC[C@]12O` [CS03, arenobufagin] the “AUC(0-t)” value was 1487.316 ± 407.361 ng·h/mL, the Cmax was 466.5 ± 116.920 ng/mL and the “MRT(0-t)” value was 3.338 ± 1.011 h. It also gave a Tmax of 0.938 ± 0.125 h and a t1/2 of 4.537 ± 2.442 h. For `C[C@]12CC[C@H]3[C@@H](CC[C@]4(O)C[C@@H](O)CC[C@]34C=O)[C@@]1(O)CC[C@@H]2c1ccc(=O)oc1` [CS04, hellebrigenin], the “AUC(0-t)” value was 104.246 ± 20.661 ng·h/mL, the Cmax was 13.35 ± 2.243 ng/mL and the “MRT(0-t)” value was 6.478 ± 1.035 h. For the same molecule, the Tmax was 1.438 ± 0.657 h and the t1/2 was 4.884 ± 2.116 h.
